Screening data as filed in PubChem.
Shown are actives, neighbours in structure and some others; about 1.4% of the full set was active somewhere.
m-calpain inh: inhibitors of pig calpain II, primary screen, biochemical, fluorogenic peptide substrate, 1536-well | purified calpain II, 30 min | 220,000 compounds, 0.37% hits | inhibition, % at 16 µM;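 active means inhibition above about 50%, limit read from the data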
FXIIa inh 1536: human FXIIa protease inhibitors, primary screen, biochemical, 1536-well; Coagulation factor XII (Homo sapiens), P00748; purified FXIIa, Boc-QGR-AMC fluorogenic substrate, 2 h; inhibition, % at 5 µM; 220,000 compounds, 0.3% hits; in the data active means inhibition above about 40%;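 further: 0% = enzyme with no compound and 100% = blank without enzyme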
Target sequence (P00748 20-372 limits assumed): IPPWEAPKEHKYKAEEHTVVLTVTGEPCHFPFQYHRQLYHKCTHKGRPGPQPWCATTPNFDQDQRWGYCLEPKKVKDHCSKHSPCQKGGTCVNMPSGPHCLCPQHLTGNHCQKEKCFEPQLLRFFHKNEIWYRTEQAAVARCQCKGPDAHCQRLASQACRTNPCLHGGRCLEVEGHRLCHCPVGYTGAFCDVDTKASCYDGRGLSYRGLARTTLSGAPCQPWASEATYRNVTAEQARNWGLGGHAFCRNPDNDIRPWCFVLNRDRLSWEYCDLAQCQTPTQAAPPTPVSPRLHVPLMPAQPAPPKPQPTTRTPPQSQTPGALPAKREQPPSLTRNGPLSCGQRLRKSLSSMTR
Target sequence (P00748 373-615 limits assumed): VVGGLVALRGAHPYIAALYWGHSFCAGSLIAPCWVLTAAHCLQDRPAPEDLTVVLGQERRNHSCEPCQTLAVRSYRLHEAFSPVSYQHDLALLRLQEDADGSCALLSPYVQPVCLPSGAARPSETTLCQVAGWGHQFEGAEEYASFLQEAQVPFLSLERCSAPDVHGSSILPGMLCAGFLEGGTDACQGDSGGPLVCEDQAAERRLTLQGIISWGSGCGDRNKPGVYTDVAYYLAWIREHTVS
hK5 inh: human KLK5 protease inhibitors, primary screen, biochemical, 1536-well. AID 873, 2007. 210,000 compounds, 0.59% hits. recombinant hK5, fluorogenic AMC substrate cleavage. inhibition, % at 5 µM;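 active means inhibition of 40% or more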;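 further: 0% = enzyme controls without compound and 100% = no-enzyme blanks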
FXIa inh: human FXIa protease inhibitors, primary screen, biochemical, 1536-well; Coagulation factor XI (Homo sapiens), P03951; purified FXIa, Boc-Glu-Ala-Arg-AMC fluorogenic substrate; inhibition, % at 5 µM; 220,000 compounds, 0.14% hits; AID 798, 2007;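 active means inhibition of at least 40%; inactive means inhibition below 40%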;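 further: fluorescence of freed AMC excited at 355 nm; 0% = enzyme without compound and 100% = no enzyme blank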
thrombin 1536: human alpha-thrombin inhibitors, primary screen, counter-screen for coagulation protease inhibitor project, biochemical, 1536-well, fluorogenic AMC substrate; Prothrombin (Homo sapiens), P00734; Boc-VPR-AMC fluorogenic substrate cleavage; inhibition, % at 5 µM; 220,000 compounds, 0.26% hits;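 active means inhibition at or above 40%; inactive means inhibition below 40%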;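 further: 0% = enzyme with no compound and 100% = wells without enzyme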
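Material: human alpha-thrombin protein. Incubation: reaction at ambient temperature. Technique: fluorescence of released AMC, ex 355 nm, em 460 nm. Control set: no-compound enzyme wells and no-enzyme blanks. Also added: Boc-VPR-AMC substrate, 15 µM final. Buffer or medium: pH 7.5 Tris (50 mM) with NaCl 150 mM, Tween 20 0.05%.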
* = called active by the depositor; . = not tested or not shown.

SMILES | m-calpain inh | FXIIa inh 1536 | hK5 inh | FXIa inh | thrombin 1536
O=C1CC(N2CCC(c3nc4ccccc4o3)CC2)C(=O)N1c1ccc(Cl)c(C(F)(F)F)c1 (centres undefined) | -14 | -8 | -21 | 42* | -4
CCOc1cc(C2NC(=O)NC(O)(C(F)(F)F)C2C(=O)c2ccc(Cl)cc2)ccc1O (centres undefined) | 13 | 27 | 28 | 8 | 54*
O=C(NC1CCCCC1)c1ccc(Br)o1 | 16 | 8 | 83* | 1 | 15
O=C(NCC(c1cccnc1)N1CCN(c2ccc(F)cc2)CC1)OCc1ccccc1 (centres undefined) | 6 | 14 | 46* | 10 | 21
CCCCCc1cccnc1 | 6 | 2 | -8 | 4 | -8
O=C(CNC(=S)N(Cc1ccccc1)Cc1ccccc1F)NCc1ccccc1 | 54* | 12 | -3 | -2 | -6
COc1ccc(Cl)cc1N(CC(=O)NC(C)(C)C)S(=O)(=O)c1ccc(C)c([N+](=O)[O-])c1 | 47 | 20 | 45* | 12 | 29
COc1ccc(NC(=O)C2CCCN(S(=O)(=O)c3cccc4cccnc34)C2)c(OC)c1 (centres undefined) | 124* | 33 | 113* | 13 | 21
CCCCC(=O)Nc1ncc2c(n1)CC(C)(C)CC2=O | -2 | -5 | -3 | -7 | 0
Cc1cc(NC(=O)CSc2nc3cc(C(=O)NCCCOC(C)C)ccc3c(=O)n2Cc2ccco2)no1 | 61* | 4 | 2 | 3 | -1
CC(C(=O)Oc1ccc2c(c1)OCO2)N1C(=O)c2ccccc2C1=O (centres undefined) | 9 | 57* | 6 | 32 | 0
O=C(c1ccco1)N1CCCN(Cc2nc(Cc3ccccc3)no2)CC1 | -21 | 2 | -7 | -6 | -13
C(=N\c1ncnc2sccc12)/NOCc1ccccc1 | -8 | 4 | 0 | 6 | -1
CCOCCCNC(=O)C1CCC(CNS(=O)(=O)c2ccc(Cl)cc2)CC1 (centres undefined) | 54* | 3 | -24 | -13 | -5
CN(C)CCCNc1ncnc2c1cnn2-c1ccccc1 | 4 | 7 | -12 | -2 | -8
c1ccc(CSc2ncnc3sccc23)cc1 | 21 | 37 | 42* | 25 | 37
COc1ccc(COC(=O)Nc2cc3c(C(F)(F)F)nn(C)c3s2)cc1 | 62* | 7 | -4 | -6 | -5
COc1cc(/C=C/C(=O)OCC(=O)NCc2cccs2)ccc1OCC#N | -41 | 11 | -22 | 8 | -5
O=C(NCC1CCCO1)C(c1cccnc1)N(C(=O)Cc1cccs1)c1ccccc1 (centres undefined) | 2 | 7 | 41* | -3 | 2
Cc1ccc(CN2CCN(Cc3ccc4cc(F)ccc4n3)CC2CCO)o1 (centres undefined) | -12 | 7 | -3 | 2 | 7
COc1ccc(Cn2nc(-c3ccccc3)c(N3CCCCC3)cc2=O)cc1 | 72* | 4 | -2 | -3 | -9
O=C(O)c1ccc(N/N=C/c2ccc(OC(=O)c3cccc(Cl)c3)cc2)cc1 | 55* | 9 | 5 | 0 | -2
Oc1ccc(/C=N/NC(=S)NCc2ccco2)cc1 | 31 | 6 | -33 | -5 | -2
Cc1cc(NC(=O)CSc2nc3c(c(=O)n2-c2ccc(Br)cc2)SCC3)no1 | -10 | 16 | -4 | 7 | -1
CCOC(=O)c1c(N)nn(C(=O)C(C)C)c1-c1ccc(OC)cc1 | 9 | 6 | -14 | -1 | -4
SMILES | m-calpain inh | FXIIa inh 1536 | hK5 inh | FXIa inh | thrombin 1536
Cc1ccc(NC(=O)CSc2ncc3ccccn23)cc1C | -38 | -1 | -1 | 2 | -2
O=C(CN1C(=O)/C(=C/c2cccc(Br)c2)SC1=S)NC1=NCCS1 | 84* | 13 | . | 2 | 0
C=CCc1cccc(/C=N/NC(=O)CNc2ccccc2)c1O | 2 | -2 | -27 | -11 | 46*
Cc1cccc(-n2c(SCc3ccc([N+](=O)[O-])cc3)nnc2-c2c[nH]c3ccccc23)c1 | -35 | 12 | -3 | 1 | 7
COc1ccc(N2CC(C(=O)Nc3nnc(SCC(=O)c4ccccc4)s3)CC2=O)cc1 (centres undefined) | -25 | 15 | 63* | 11 | 24
O=C1CN(C(=O)COc2ccc(F)cc2Cl)c2ccccc2N1 | 14 | 12 | 54* | -4 | 14
c1ccc2c(c1)OCC(c1csc3ncnc(N4CCCC4)c13)O2 (centres undefined) | 23 | 9 | 5 | 2 | -6
CC1(C)CC2CC(C)(CN2CC(=O)C(C#N)c2ccccc2)C1 (centres undefined) | -19 | -4 | 115* | -9 | 3
Clc1ccc(CSc2nnc(-c3c[nH]c4ccccc34)o2)cc1 | 23 | 15 | 4 | 7 | 4
COCCNC(=O)NC(=O)CN1CCCc2ccccc21 | 65* | 7 | 3 | -1 | -1
O=C(Nc1cc(S(=O)(=O)N2CCCCC2)ccc1O)c1ccccc1NS(=O)(=O)c1ccc(F)c(F)c1 | 6 | 0 | -1 | -2 | -8
O=C(O)c1cccc(N2CCCC2=O)c1 | 2 | 17 | 10 | 17 | -2
Cc1cccc(NC(=O)CN2C(=O)N/C(=C/c3cc(C)n(-c4cccnc4)c3C)C2=O)c1 | 51* | -1 | -21 | 4 | 2
Cc1ccc(CNC(=O)C2CC(c3ccccc3F)=NO2)cc1 (centres undefined) | 4 | 6 | 3 | 3 | -2
Cc1nn(-c2ccccc2)c(N)c1C(O)(CC(=O)C(F)(F)F)C(F)(F)F (centres undefined) | -9 | 6 | -20 | 7 | -3
O=Nc1ccc(NOC(=O)c2ccc(Br)cc2)cc1 | 26 | 39 | 2 | 5 | 1
O=C(Nc1ccc(N2CCOCC2)cc1)c1ccncc1 | -13 | 6 | -12 | -1 | -4
COC(=O)Cc1ccc(NC(=S)N2CCN(c3ccc(F)cc3)CC2)cc1 | 27 | 33 | 72* | -4 | 53*
Cn1nc(-c2ccccc2)cc1NS(=O)(=O)c1ccccc1 | -2 | -2 | -2 | -6 | -4
O=C1CN(Cc2ccccc2)C(=NCc2ccco2)S1 | 0 | 44* | 33 | 6 | 13
O=[N+]([O-])c1ccc(Nc2ccc(F)cc2)nc1 | 18 | 7 | 55* | 1 | 23
OCCC1CN(Cc2cn[nH]c2C2CCCCC2)CCN1C1CCCC1 (centres undefined) | -27 | 4 | 1 | -3 | -9
O=[N+]([O-])c1ccc(N2CCCC2)cc1NC1CC1 | 34 | 9 | 44* | 9 | 12
COc1ccccc1NC(=S)NC(NC(=O)CC(C)C)C(Cl)(Cl)Cl (centres undefined) | -35 | 11 | 4 | 0 | -9
Cc1cc(C)c(NC(=O)c2ccoc2C)c(C)c1 | -4 | 19 | 61* | 5 | 12
CC(C)(C)n1nc2c(c1NC(=O)Cc1ccccc1)CS(=O)(=O)C2 | -4 | 4 | -8 | -3 | -10
COc1ccc(/C=N/Nc2ncnc3sc4c(c23)CCCC4)cc1OC | 4 | 30 | -15 | 24 | -6
